Only some compounds are listed: those with a hit (about 3.9% of all), similar ones and a draw of the others.
CRFR2-BP antag: antagonists of CRF-BP/CRF-R2 complex, primary screen, cell-based, HEK293, calcium dye fluorescence, uHTS; CRF-induced calcium fluorescence; inhibition, % at 11.8 µM; 0.59% of 350,000 active;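 active = inhibition of the ligand-induced calcium signal above about 50% at the single tested concentration, limit read from the data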
TAAR1 antagonist: human TAAR1 antagonists, primary screen, Fluo-8 calcium fluorescence, CHO RD-HGA16 cells; inhibition, % at 3 µM; AID 624466, 2012; 1.5% of 360,000 active; antagonist; Trace amine-associated receptor 1 (Homo sapiens), Q96RJ0;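 active = inhibition above a per-plate cutoff, the mean inhibition of test compounds on that plate plus 3 SD, cut at about 49% in these data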;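 note: 0% = DMSO plus EC80 beta-PEA response and 100% = DMSO alone without agonist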
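System: RD-HGA16 CHO cells with stable hTAAR1 and Gα16 | Probe or stimulus: EC80 β-phenethylamine stimulus | Dosing: 3 µM, single point | Times: Dye loading 75 min at 37 °C, then 30 min room temperature | Measured by: Fluo-8 calcium-sensitive fluorescence | Read-out basis: % inhibition of agonist calcium response | Replicates: n of 1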
ANO1 block: TMEM16A chloride channel inhibitors, primary screen, cell-based, HTS | Anoctamin-1 (Mus musculus), Q8BHY3 | HEK293 TMEM16A/YFP iodide influx fluorescence, ionomycin | normalized B-score (activity score, 25-100; higher = stronger inhibition) at 10 µM | AID 588511, 2011 | 1.2% of 310,000 active;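 active = ratio plate-corrected score three or more library SD toward inhibition, starting fluorescence score within five deviations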;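 note: score derived from kinetic fluorescence span divided by baseline fluorescence per well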
Target sequence (Q8BHY3 whole entry, looked up): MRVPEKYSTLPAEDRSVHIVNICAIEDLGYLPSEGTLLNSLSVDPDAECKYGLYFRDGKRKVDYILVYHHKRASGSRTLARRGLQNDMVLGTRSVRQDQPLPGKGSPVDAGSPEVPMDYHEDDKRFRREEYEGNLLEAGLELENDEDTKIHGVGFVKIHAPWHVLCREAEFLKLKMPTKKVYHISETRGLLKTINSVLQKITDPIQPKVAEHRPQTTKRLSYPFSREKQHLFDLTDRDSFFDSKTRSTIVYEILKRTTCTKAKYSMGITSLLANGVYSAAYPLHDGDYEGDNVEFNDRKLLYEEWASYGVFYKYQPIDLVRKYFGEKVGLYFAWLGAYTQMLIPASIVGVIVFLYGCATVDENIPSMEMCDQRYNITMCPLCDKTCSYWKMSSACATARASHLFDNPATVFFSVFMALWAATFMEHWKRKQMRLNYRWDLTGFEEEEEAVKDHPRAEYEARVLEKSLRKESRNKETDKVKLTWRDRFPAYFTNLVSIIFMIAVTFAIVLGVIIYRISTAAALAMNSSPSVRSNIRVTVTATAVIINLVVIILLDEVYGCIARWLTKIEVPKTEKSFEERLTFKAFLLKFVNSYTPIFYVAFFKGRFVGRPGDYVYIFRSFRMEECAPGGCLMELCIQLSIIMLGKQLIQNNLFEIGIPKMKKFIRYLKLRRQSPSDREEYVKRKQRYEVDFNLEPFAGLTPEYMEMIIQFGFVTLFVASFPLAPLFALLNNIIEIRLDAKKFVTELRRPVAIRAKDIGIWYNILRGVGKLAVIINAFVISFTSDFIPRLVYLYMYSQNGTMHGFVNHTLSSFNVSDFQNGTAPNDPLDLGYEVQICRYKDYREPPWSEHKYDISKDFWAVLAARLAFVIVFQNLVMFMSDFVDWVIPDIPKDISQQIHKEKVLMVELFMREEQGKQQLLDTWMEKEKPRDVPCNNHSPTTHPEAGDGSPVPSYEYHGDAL
TAAR1 agonist: human TAAR1 agonists, primary screen, Fluo-8 calcium fluorescence, CHO RD-HGA16 cells; Trace amine-associated receptor 1 (Homo sapiens), Q96RJ0; vehicle wells 0%, saturating PEA agonist 100%; activation, % at 3 µM; 0.99% of 360,000 active; AID 624467, 2012;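 active = activation above the mean activation of all test compounds in the run plus 3 SD, cut at about 38% in these data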
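Test system: RD-HGA16 (CHO) cells co-expressing Gα16 and hTAAR1 / Benchmarks: DMSO vehicle as 0%, PEA at EC100 as 100% / Repeats: no replicates (n 1) / Measure: % activation from peak over basal fluorescence ratio, DMSO-to-PEA scaled / Timing: 17-24 h plating, Fluo-8 75 min 37 °C, 30 min RT / Technique: kinetic Fluo-8 calcium fluorescence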
CRFR2-BP ag: agonists of CRF-BP/CRF-R2 complex, primary screen, cell-based, HEK293, calcium dye fluorescence, uHTS | activation, % at 13.2 µM | AID 588473, 2011 | 0.46% of 350,000 active | CRF-binding protein / CRF receptor 2 complex (human) | calcium dye fluorescence (FLIPR); percent of saturating CRF peptide response;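 active = activation of at least 50%, plus an integration ratio under a set limit after plate pattern correction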;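 note: plate controls were neutral control wells without compound for no effect and CRF at EC100 for full effect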
TMEM16A act: TMEM16A chloride channel activators or potentiators, primary screen, cell-based, HTS; Anoctamin-1 (Mus musculus), Q8BHY3; HEK293 TMEM16A/YFP-H148Q/I152L, iodide quench fluorescence; stronger effect = lower value; B-score at 10 µM; 0.3% of 340,000 active; AID 623877, 2012;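 active = fluorescence-ratio B-score plate-corrected deviation score at least 3 library SD below zero, with starting fluorescence score within 5 deviations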;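 note: channel opened by trigger with iodide after compound preincubation; score built on the fluorescence ratio of max minus min over baseline; more negative score means more quench and so TMEM16A activation or potentiation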
TAAR1 ag confirm: human TAAR1 agonists, retest of hits, confirmation, Fluo-8 calcium fluorescence, CHO RD-HGA16 cells; shares compounds with TAAR1 agonist; scaled: DMSO 0%, maximal phenethylamine 100%; activation, % at 3 µM; 82% of 2,400 active; AID 651783, 2012;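 active = activation above a cutoff set at the run's mean compound activation plus 3 SD, cut at about 39% in these data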
Ga16 ag counter: nonselective calcium mobilization agonists, CHO-Ga16 cells, counter-screen for hTAAR1 agonist project, cell-based, fluorescence, CHO-Ga16 parental line. shares compounds with TAAR1 agonist. Fluo-8 calcium fluorescence; normalized to maximal ATP response, DMSO zero. activation, % at 3 µM. 50% of 2,400 active;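 active = activation above the run cutoff, the mean activation over all tested wells plus 3 SD, cut at about 12% in these data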;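 note: 0% = DMSO wells and 100% = maximal ATP response on the peak over basal ratio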
TAAR1 desens: TAAR1 desensitization by agonist hits, confirmation, counter-screen for TAAR1 agonist project, cell-based, fluorescence, tachyphylaxis; shares compounds with TAAR1 agonist; CHO RD-HGA16 hTAAR1, Fluo-8 calcium, beta-PEA response inhibition; inhibition, % at 3 µM; 46% of 2,400 active; AID 651951, 2012;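 active = inhibition above the run cutoff, the mean inhibition of all test compounds plus 3 SD, cut at about 49% in these data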;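 note: beta-PEA stimulus applied at its EC80; loss of beta-PEA calcium signal after compound pretreatment read as receptor desensitization; 0% = DMSO with beta-PEA at EC80 and 100% = DMSO alone without agonist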
Ga16 nonsel ant: inhibition of ATP-evoked calcium response in CHO-Ga16 cells, counter-screen for TAAR1 agonist project, cell-based, fluorescence. 39% of 2,400 active. inhibition, % at 3 µM. CHO-Ga16 ATP-induced calcium, Fluo-8 fluorescence. shares compounds with TAAR1 agonist;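 active = inhibition above the plate's mean compound inhibition plus 3 SD, computed per plate, cut at about 22% in these data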;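 note: 0% = EC80 ATP with DMSO and 100% = DMSO wells without ATP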
Active calls of the source: *; i = inactive; · = no result shown.

SMILES	CRFR2-BP antag	TAAR1 antagonist	ANO1 block	TAAR1 agonist	CRFR2-BP ag	TMEM16A act	TAAR1 ag confirm	Ga16 ag counter	TAAR1 desens	Ga16 nonsel ant
Cc1ccc(OP(=O)(Nc2c(C)n(C)n(-c3ccccc3)c2=O)Oc2ccc(C)cc2)cc1	-26.8	5.4	i	50.3*	-0.3	i	27.3	7.6	7.9	5.5
CC(C)CCN1C(Nc2ccccc2)=NC[C@@H]1CC(C)C	0.7	-3.3	i	7.5	-1.5	i	·	·	·	·
O=C(Nc1ccc(Cl)cc1C(F)(F)F)c1ccc(Cl)cc1	-9.9	31.2	i	75.1*	2.4	·	20.2	-0.6	18.6	9.3
CCCCOc1cc(NCc2ccccc2)c2ncn(C(C)C)c2c1	-46.2	49.7*	·	65.6*	0.9	i	28.8	24.1*	24.6	23.8*
Cc1ccccc1C(=O)Nc1ccnn1C1CCN(C(=O)c2ccoc2)CC1	-9.3	-2.1	i	0.6	-0.3	i	·	·	·	·
CCN(Cc1ccccc1)S(=O)(=O)c1ccc(C(=O)Nc2nnc(-c3ccccc3OC)o2)cc1	2.7	23.3	i	42.8*	1.4	i	18.9	27.5*	38.8	32.7*
C=CC[C@@H](CC(=O)N(CCO)Cc1ccccc1)C(=O)NC[C@H](OC(=O)[C@@H](CC=C)CC(=O)OC(C)(C)C)c1ccccc1	-0.5	71.1*	·	62.8*	-3.1	i	68.5*	21.4*	62.5*	29.8*
CCCc1cc(-c2ccc(O)c(OCC)c2)c(C#N)c(N)n1	8.2	0.6	i	0.2	-2.6	i	·	·	·	·
Clc1nc(NCCc2ccccc2)c2cn[nH]c2n1	-1.3	40.3	·	33.1	-4.8	i	·	·	·	·
Cc1cccc(C(=O)NNC(=S)NC(=O)c2ccccc2)c1	-25.5	106.7*	100*	169.3*	148.5*	i	133.0*	105.0*	91.9*	74.9*
CCS(=O)(=O)N1CCN(C(=O)c2cccc3ccccc23)CC1	0.7	-2.5	i	2.5	-0.5	i	·	·	·	·
CN(C)c1ccc(NC(=O)CN2C(=O)c3ccccc3C2=O)cc1	3.7	11.9	i	-0.1	-1.0	i	·	·	·	·
CCn1c(=O)n(CC)c2cc(N3CCCC3)c(NC(=O)c3ccc(C)cc3)cc21	13.8	-23.0	i	45.8*	1.0	i	1.1	1.1	2.1	10.5
COC(=O)c1ccc(CNCC(O)COc2ccc(-c3ccccc3)cc2)cc1 (stereo unspecified)	-11.3	17.6	i	55.9*	-0.1	i	26.8	21.8*	28.1	29.6*
COc1cc2nc(Nc3ccc(C)c(C)c3)nc(N)c2cc1OC	0.3	-2.5	i	2.0	-2.6	i	·	·	·	·
Cc1cccc(NC(=O)CSc2nc(=O)n(CCN3CCOCC3)c3c2CCCC3)c1C	-15.7	-3.8	i	4.5	1.1	i	·	·	·	·
CCn1c(C)nc2cc(C(=O)NNC(=O)Nc3ccc(Cl)cc3)ccc21	16.4	19.5	i	45.2*	1.7	i	67.9*	2.8	56.9*	13.6
O=C(CN1C(=O)COc2ccccc21)NCCC1=CCCCC1	14.7	2.7	i	-1.0	2.0	i	·	·	·	·
CC(C)n1cc(CN2CCC(C(=O)Nc3cccc(-c4cccc(Cl)c4)c3)CC2)cn1	-17.9	-11.3	i	59.7*	-0.5	i	56.0*	27.4*	44.2	31.8*
O=S(=O)(NC1CCCCC1N1CCCCC1)c1ccccc1 (stereo unspecified)	-1.5	-3.6	i	4.0	1.6	i	·	·	·	·
Cc1ccccc1NC(=O)N1CCc2ccccc2C1	18.9	0.4	i	83.6*	-1.5	i	62.7*	-0.1	17.0	4.6
CC(=O)NNC(=S)NC(=O)C(c1ccccc1)c1ccccc1	-23.6	18.8	i	49.3*	18.8	i	28.1	19.6*	26.7	24.6*
O=C(Nc1nc(-c2ccccc2)nc2ccccc12)c1ccc(F)cc1	-0.2	-6.7	i	1.9	-0.2	i	·	·	·	·
CCOC(=O)N1CCN=C1SCc1ccc(Cl)c(Cl)c1	3.1	-22.2	i	3.6	1.6	i	·	·	·	·
CCOC(=O)C1(CC2CCCCO2)CCN(Cc2cc3ccccc3[nH]2)CC1 (stereo unspecified)	-10.4	104.8*	i	148.6*	126.2*	i	113.8*	97.9*	103.8*	95.2*
SMILES	CRFR2-BP antag	TAAR1 antagonist	ANO1 block	TAAR1 agonist	CRFR2-BP ag	TMEM16A act	TAAR1 ag confirm	Ga16 ag counter	TAAR1 desens	Ga16 nonsel ant
COc1cccc(N=C(N)N)c1	6.8	53.0*	i	67.5*	-1.4	i	82.8*	1.6	74.9*	5.1
Cc1nc2c(c(=O)c3ccccc3n2C)c(=O)n1C1CCCCCC1	4.3	-38.0	i	49.6*	51.0*	i	56.4*	50.8*	6.6	1.2
CN(C)c1ccc(C=NCC2COc3ccccc3O2)cc1 (stereo unspecified)	-2.2	12.7	i	75.3*	-0.7	i	82.2*	3.7	59.2*	6.9
NC(=O)c1ccsc1NC(=O)COC(=O)COc1ccccc1[N+](=O)[O-]	25.7	45.9	·	16.9	-0.7	·	·	·	·	·
Cc1ccc(C2=C(c3ccc([N+](=O)[O-])cc3)C(=O)OC2)cc1C	-1.3	16.1	i	1.1	0.0	i	·	·	·	·
COc1cccc(CNC(=O)CCn2c(=O)c3cccn3c3cccnc32)c1	22.5	-6.5	i	0.9	-2.6	i	·	·	·	·
O=C(Nc1ccc(N2CCOCC2)cc1)Nc1ccc(Cl)c(Cl)c1	-0.9	90.3*	i	65.5*	4.0	i	40.2*	29.8*	89.2*	62.3*

Compound activity from PubChem BioAssay.
